Screening results (PubChem BioAssay)
Runt-SMMHC FRET – inhibitors of RUNX1 Runt–CBFb-SMMHC binding, primary screen, biochemical, FRET, Cerulean-Runt, Venus-CBFb-SMMHC, uHTS | Runt-related transcription factor 1 (Homo sapiens) + Core-binding factor subunit beta … | Cerulean-Runt/Venus-CBFb-SMMHC FRET ratio 530/480, 1 h | inhibition, % at 20 µM | 220,000 tested, 0.74% active | AID 1434, 2008;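 active = mean inhibition across duplicate retests at 20 µM reaching about 50%, limit read from the data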;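 note: 0% = DMSO wells and 100% = wells with excess untagged CBFb-SMMHC; inhibitors lower the FRET ratio by blocking Runt binding to CBFb-SMMHC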
Platelet DG rel – inhibitors of platelet dense granule secretion, primary screen, cell-based, MLPCN, human platelets | inhibition, %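 (compounds screened at 7.5 µM in platelet-rich plasma)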 | 300,000 tested, 0.22% active | AID 1663, 2009 | human platelet-rich plasma, SFLLRN dense granule ATP release, luminescence;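 active = mean replicate score, as percent of positive control, at or above 50; inconclusive = mean below 50 but at least one replicate at or above 50; inactive = mean and every replicate below 50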
Runt-CBFb FRET – inhibitors of RUNX1 Runt–CBFb binding, primary screen, biochemical, FRET, Cerulean-Runt, Venus-CBFb, uHTS; Runt-related transcription factor 1 (Homo sapiens) + Core-binding factor subunit beta …; Cerulean-Runt/Venus-CBFb FRET ratio 530/480, 1 h; 220,000 tested, 0.46% active; inhibition, % at 20 µM;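 active = inhibition over about 50% at 20 µM in the single-dose screen, limit read from the data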;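 note: 0% = DMSO wells and 100% = excess unlabeled CBFb competitor control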
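System: Cerulean-labeled Runt domain protein | Quantity: 100 nM of each labeled protein | Schedule: 1 h compound exposure, room temperature | Detection: Fluorescence energy transfer, 422 nm excitation, 530/480 nm emission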
Rce1 inh – yeast Rce1p protease inhibitors, primary screen, biochemical, fluorescence, cell-free homogeneous; 290,000 tested, 0.27% active; AID 2563, 2010; yeast membranes, quenched prenylated peptide cleavage fluorescence; CAAX prenyl protease 2 (Saccharomyces cerevisiae (strain ATCC 204508 / S288c)), Q03530; calls only;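 active = fall in fluorescence gain of 50% or more versus controls, with final raw signal at or below 3038400; inconclusive = same 50% fall but final raw signal above 3038400; inactive = fall in fluorescence gain under 50%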;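 note: plate controls were neutral control wells for no effect and wells lacking membranes for full effect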
Target sequence (Q03530 whole entry, looked up): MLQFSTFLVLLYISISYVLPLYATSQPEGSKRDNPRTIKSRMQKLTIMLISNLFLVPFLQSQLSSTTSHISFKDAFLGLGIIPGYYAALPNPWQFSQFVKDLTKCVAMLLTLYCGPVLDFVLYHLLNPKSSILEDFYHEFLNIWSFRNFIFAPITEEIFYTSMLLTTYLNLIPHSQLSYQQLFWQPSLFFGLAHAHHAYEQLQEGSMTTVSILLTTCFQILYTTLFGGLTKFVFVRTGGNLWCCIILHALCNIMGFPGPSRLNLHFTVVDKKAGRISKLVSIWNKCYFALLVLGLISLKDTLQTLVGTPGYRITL
RanGTP-Impb inh – inhibitors of RanGTP-importin-beta interaction, primary screen, biochemical, FRET, CFP-Ran, YFP-importin-beta, homogeneous; Ran GTPase (GTP-bound) - importin-beta complex; cell-free CFP-Ran/YFP-importin-beta FRET ratio; inhibition, % (no concentration beside the values); 300,000 tested, 1.1% active; AID 2216, 2009;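 active = more than half of the replicate wells show a fall in the fluorescence ratio signal beyond about 16%, limit read from the data, passing the limit was not always enough; inconclusive = exactly half of the replicate wells pass the set limit; inactive = fewer than half of replicates pass the limit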;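 note: 0% = DMSO wells and 100% = Ran loaded with GDP instead of GTP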
An asterisk follows results filed as active; i = inactive; ? = inconclusive; . = not tested or not shown; + = active, no number. Sampled rows, rich in hits. Any-hit rate of the full collection: about 1.8%.

SMILES	Runt-SMMHC FRET	Platelet DG rel	Runt-CBFb FRET	Rce1 inh	RanGTP-Impb inh
CC(C)CCn1c(N)c(C(=O)OCC2CCCO2)c2nc3ccccc3nc21 (stereo not given)	82.1*	-3.4	38.2	i	?
O=c1[nH]c(=O)n(C2CCCCC2)c(O)c1/C=C/C=Nc1ccccc1	81.1*	0.4	-2.7	i	61.2*
CCCCn1c(=O)c(C=Nc2cccnc2Cl)c(O)n(CCCCl)c1=O	-17.3	8.1	-0.8	+	-0.1
CCCCCn1c(=O)c(C(=O)NCCc2ccccc2)c(O)c2ccccc21	.	-5.6	.	i	0.9
Cc1ccc(-n2c(O)c(/C=C/C=Nc3ccccc3)c(=O)[nH]c2=O)cc1	66.0*	-15.5	19.1	i	68.1*
CCCCCn1c(=O)c(C(=O)Nc2nc3ccccc3[nH]2)c(O)c2ccccc21	-0.8	22.5	1.4	i	1.7
O=c1[nH]c(=O)n(-c2ccccc2)c(O)c1/C=C/C=Nc1ccccc1	60.1*	-10.7	45.7	i	58.0*
CC(C)CCOC(=O)c1c(N)n(CC2CCCO2)c2nc3ccccc3nc12 (stereo not given)	64.8*	-0.6	22.2	i	11.2
C/C=C1\CN2[C@H]3C[C@@]45c6ccccc6N(C)[C@H]4[C@@H]2CC1C3[C@H]5O (stereo not given in full)	.	1.4	.	i	0.0
Cc1ccc(N/N=C/c2c(O)n(-c3ccccc3)c(=O)[nH]c2=O)cc1	1.6	-13.4	1.8	i	1.1
N#CC1=C(N)Oc2cc(O)ccc2C1c1ccc2c(c1)OCO2 (stereo not given)	90.5*	-1.3	20.6	i	66.6*
CCCCCn1c(N)c(C(=O)NCc2cccs2)c2nc3ccccc3nc21	18.8	-3.5	3.1	i	55.7*
CN(C)CCNC(=O)c1cccn(Cc2cc(C(F)(F)F)cc(C(F)(F)F)c2)c1=O	2.0	-1.0	-4.4	+	0.0
N#CCCn1cc(C(=O)Nc2ccccc2Cl)c(-c2ccc([N+](=O)[O-])cc2)n1	3.6	4.4	-2.5	i	1.9
C=CCn1c(O)c(/C=C/C=Nc2ccccc2)c(=O)[nH]c1=O	77.4*	2.6	39.4	i	28.8*
CCCOC(=O)c1c(N)n(Cc2cccs2)c2nc3ccccc3nc12	107.5*	0.0	40.1	i	?
COCCCn1c(N)c(C(=O)NCCC(C)C)c2nc3ccccc3nc21	88.3	0.0	17.0	i	102.9*
NS(=O)(=O)c1ccc(N=Cc2c(O)n(-c3ccccc3)c(=O)[nH]c2=O)cc1	-7.8	-0.9	0.0	i	8.1
Cn1c(=O)[nH]c2nncnc2c1=O	.	24.2	.	i	-1.7
COc1cc(CN=C(C)c2c(O)n(C3CCCCC3)c(=O)[nH]c2=O)cc(OC)c1	3.6	6.0	-6.5	i	1.8
Cc1cc(NC(=O)CCl)nn1C	0.3	-7.6	-0.9	i	7.8
CCC(=NCCc1ccccc1)c1c(O)[nH]c(=O)[nH]c1=O	-0.6	73.2*	-2.0	i	0.5
COc1ccc(-n2c(O)c(/C=C/C=Nc3ccccc3)c(=O)[nH]c2=O)cc1	50.6*	-10.5	14.8	i	20.1*
COc1ccc(-n2c(O)c(/C(C)=N/Nc3ccccc3)c(=O)[nH]c2=O)cc1	0.4	-7.1	-0.7	i	2.1
CCCCn1c(N)c(C(=O)NCc2cccs2)c2nc3ccccc3nc21	76.5*	-2.3	.	i	68.2*
CCN(CC)CCNC(=O)c1c(O)c2ccccc2n(Cc2ccccc2)c1=O	0.3	-1.8	-0.2	i	-1.0
O=C1OC(c2ccc([N+](=O)[O-])cc2)=N/C1=C/N1CC2CC(C1)c1cccc(=O)n1C2 (stereo not given)	-41.9	5.3	-15.4	i	-11.2
Nc1c(C(=O)NCCCc2ccccc2)c2nc3ccccc3nc2n1Cc1cccs1	25.2	-0.2	4.8	i	66.4*
O=c1[nH]c(=O)n(C2CCCCC2)c(O)c1C=Nc1ccc(N2CCOCC2)cc1	80.6	-14.4	-56.6	i	1.2
